Results reported in ChEMBL document CHEMBL4020760, “Discovery of a Small Molecule Probe That Post-Translationally Stabilizes the Survival Motor Neuron Protein for the Treatment of Spinal Muscular Atrophy” (J Med Chem, 2017).
≈ marks a conversion by molar mass, not a printed value. Blank lines part the entries; values can stand above or below the compound they belong to. Calls of active or inactive are those of the source. The rule behind the calls is not given here. Peptide text beside a SMILES is read from it. * marks the point of attachment. Cbz = O=C(OCc1ccccc1)*

Tests used:
[1] = target: Survival motor neuron protein (Homo sapiens) (UniProt Q16637); experiment: Stabilization of human SMN protein expressed in HEK293 cells expressing SMN2 promoter after 24 hrs by luciferase reporter gene assay relative to control; format: cell-based
Summary of the method: (§1)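 SMN2-luc reporter cells seeded at 25,000/well overnight, then treated 24 h with six doses (3-fold serial dilutions, top final 10 or 30 μM), 0.1% DMSO. Firefly and Renilla luciferase read by dual-luciferase assay, normalized to DMSO as percent; EC50 and maximal activation from curves. Mean ± SEM, ≥3 trials.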

[2] = tested on: Liver; experiment: (§2) Half life in mouse liver microsomes; format: ADME, microsome; conditions: microsomes
Summary of the method: (§3)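 Compound stability in mouse and human liver microsomes, expressed as half-life in min.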

[3] = target: Survival motor neuron protein (Homo sapiens) (UniProt Q16637); experiment: Stabilization of SMN protein in 3813T fibroblasts derived from human SMA patient assessed as increase in SMN protein level after 48 hrs by SDS-PAGE and immunoblot
Summary of the method: (§4)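 hTERT-immortalized SMA patient 3813T fibroblasts seeded at 6000/well, next day dosed for 48 h at indicated concentrations, 0.1% DMSO. Lysed in boiling buffer (150 mM NaCl, 10 mM Tris pH 8.0, 2% SDS), run on 10% SDS-PAGE, SMN immunoblotted, normalized to tubulin or actin as fold over DMSO; one-way ANOVA with Dunnett.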

[4] = target: Survival motor neuron protein (Homo sapiens) (UniProt Q16637); experiment: Stabilization of SMN protein in 3813T fibroblasts derived from human SMA patient assessed as increase in SMN protein level after 48 hrs by SDS-PAGE and immunoblot
[5] = tested on: Plasma; experiment: Half life in mouse plasma after 60 mins; format: ADME, cell-free; conditions: 1 h
[6] = tested on: Plasma; experiment: Cmax in mouse plasma at 20 mg/kg, ip after 30 mins; format: ADME, organism-based; design: dose 20 mg/kg, route intraperitoneal; conditions: in vivo, 0.5 h, BLD = below limit of detection
[7] = tested on: Brain; experiment: Cmax in mouse brain at 20 mg/kg, ip after 30 mins; format: ADME, organism-based; design: dose 20 mg/kg, route intraperitoneal; conditions: in vivo, 0.5 h, BLD = below limit of detection
[8] = target: Survival motor neuron protein (Homo sapiens) (UniProt Q16637); experiment: Stabilization of SMN protein in 3813T fibroblasts derived from human SMA patient assessed as increase in SMN protein level at 2 uM after 48 hrs by SDS-PAGE and immunoblot
[9] = Cmax in mouse brain at 20 mg/kg, ip; format: ADME, organism-based; design: dose 20 mg/kg, route intraperitoneal
[10] = target: Survival motor neuron protein (Homo sapiens) (UniProt Q16637); experiment: Stabilization of SMN protein in 3813T fibroblasts derived from human SMA patient assessed as increase in SMN protein level at 2 uM after 48 hrs by SDS-PAGE and immunoblot; summary of the method: as §4
[11] = Aqueous solubility of the compound at pH 7.4; format: physicochemical; conditions: aqueous solution
Summary of the method: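 Kinetic solubility measured in aqueous medium at pH 7.4.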

[12] = Cmax in mouse plasma at 20 mg/kg, ip; format: ADME, organism-based; design: dose 20 mg/kg, route intraperitoneal; conditions: plasma
[13] = tested on: Liver; experiment: Half life in human liver microsomes; format: ADME, microsome; summary of the method: as §3
[14] = target: Survival motor neuron protein (Homo sapiens) (UniProt Q16637); experiment: Stabilization of human luc fused SMN protein expressed in HEK293 cells at 10 uM after 24 hrs in presence of 10 uM cycloheximide by luciferase reporter gene assay; format: cell-based
Summary of the method: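 SMN2-luciferase reporter cells were maintained in high-glucose DMEM with 10% FBS, Pen/Strep and hygromycin at 37 °C. They were treated at the same time with cycloheximide (10 μM), to block protein synthesis, and with compound or DMSO. Cells were lysed at set time points, and SMN2-luc (firefly) and Renilla-luc activities were read by dual-luciferase assay.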

[15] = tested on: Renilla; experiment: Effect on renilla recombinant luciferase protein expressed in HEK293 cells at 10 uM after 24 hrs in presence of 10 uM cycloheximide by renilla luciferase reporter gene assay; format: cell-based
Summary of the method: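 SMN2-luc reporter cells given cycloheximide (10 μM) together with compound (10 μM) or DMSO. Lysed at set time points; SMN-luc and Renilla-luc activities measured.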

[16] = tested on: HEK293; experiment: Effect on cycloheximide-induced reduction in basal level of polyubiquitinated protein level in HEK293 cells at 1 uM pretreated for 2 hrs followed by cycloheximide addition measured after 6 hrs by SDS-PAGE analysis; format: functional, cell-based; conditions: Homo sapiens
Summary of the method: (§5)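 HEK293 cells pretreated 2 h with test compound or MG-132 (1 and 10 μM), then DMSO or cycloheximide (10 μM) added and incubated a further 6 h; final DMSO 0.2%. Lysates run on 4–15% gradient SDS-PAGE; anti-ubiquitin blot for polyubiquitinated proteins, tubulin as loading control.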

[17] = species: Homo sapiens; experiment: Inhibition of proteasome in HEK293 cells assessed as increase in polyubiquitinated protein level at 1 and 10 uM incubated for 2 hrs by SDS-PAGE analysis; format: cell-based; summary of the method: as §5
[18] = species: Homo sapiens; experiment: Inhibition of proteasome in HEK293 cells assessed as stabilization of SMN protein by measuring increase in SMN protein half life at 10 uM by pulse-chase experiment; format: cell-based
[19] = as §2; format: ADME, microsome; conditions: liver microsomes; summary of the method: as §3
[20] = target: Survival motor neuron protein (Homo sapiens) (UniProt Q16637); experiment: Stabilization of SMN protein in HEK293 cells assessed as increase in SMN protein half life at 10 uM by pulse-chase experiment; format: cell-based
[21] = tested on: HEK293; experiment: Effect on human luciferase-tagged SMN mRNA expressed in HEK293 cells assessed as SMN exon 7 included transcript at 10 uM after 24 hrs by qRT-PCR relative to GAPDH mRNA expression; format: cell-based
Summary of the method: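 SMN2-luciferase reporter cells treated with compound; total RNA isolated with Trizol, DNase I treated and reverse transcribed. SYBR Green qPCR for SMN exon 7-included and full-length transcripts, with GAPDH as reference.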

[22] = Stabilization of human […] expressed in HEK293 cells expressing SMN2 promoter after 24 hrs by luciferase reporter gene assay; format: cell-based; conditions: HEK293, 24 h; summary of the method: as §1
[23] = tested on: HEK293; experiment: Stabilization of human […] expressed in HEK293 cells expressing SMN2 promoter after 24 hrs by luciferase reporter gene assay relative to control; format: cell-based; conditions: in the assay text read “SMN protein” for “SMN mRNA”; summary of the method: as §1
[24] = tested on: HEK293; experiment: Inhibition of autophagy in HEK293 cells assessed as increase in LC3-2 level at 10 uM after 8 hrs by immunoblot analysis; conditions: Homo sapiens
[25] = tested on: HEK293; experiment: Inhibition of autophagy in HEK293 cells assessed as increase in p62 level at 10 uM after 8 hrs by immunoblot analysis; conditions: Homo sapiens

Sequence of Survival motor neuron protein (Homo sapiens) (Q16637 whole entry, the tested form may be a part): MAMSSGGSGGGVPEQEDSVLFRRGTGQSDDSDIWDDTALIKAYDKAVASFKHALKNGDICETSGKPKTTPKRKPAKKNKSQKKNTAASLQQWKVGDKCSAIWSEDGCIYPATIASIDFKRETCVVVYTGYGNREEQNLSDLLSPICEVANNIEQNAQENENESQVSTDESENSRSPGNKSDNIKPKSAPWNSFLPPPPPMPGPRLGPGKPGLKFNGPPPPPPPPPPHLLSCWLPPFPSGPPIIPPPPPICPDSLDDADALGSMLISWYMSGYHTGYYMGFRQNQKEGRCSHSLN

Structure (SMILES): CC(C)c1cc(C(=O)Nc2nc3ccccc3s2)no1
Activity [1]: 124%

Structure (SMILES): CC(C)c1cc(C(=O)Oc2ccc(F)c(Cl)c2)no1
Activity [1]: inactive

Structure (SMILES): CC(C)c1cc(C(=O)NC2Cc3ccccc3C2)no1
Activity [1]: inactive

t1/2 [2]: < 5 min
Structure (SMILES): O=C(Nc1ncc(C2CCC2)s1)c1ccc(F)c(Cl)c1

Structure (SMILES): CC(C)c1cc(C(=O)Nc2ccc(F)cc2)no1
Activity [1]: 182%

t1/2 [5]: < 5 min
Cmax [6]: Bld
t1/2 [2]: > 120 min
Cmax [7]: Bld
Cmax [9]: 5 to 6 ng/mL
solubility kinetic [11]: 77 µM (≈ 17.8 µg/mL)
Cmax [12]: 2 to 3 ng/mL
t1/2 [13]: > 120 min
Structure (SMILES): CC(C)c1cc(C(=O)Nc2ccccn2)no1
Activity [3]: Dose-dependent effect
Activity [4]: Dose-dependent effect
fold change (FC) [8]: 2
fold change (FC) [10]: 2
Activity [1]: 195%

Structure (SMILES): Cc1ccc(NC(=O)c2cc(C(C)C)on2)cc1
Activity [1]: 200%

Structure (SMILES): COc1cccc(NC(=O)c2cc(C(C)C)on2)c1
Activity [1]: 147%

Structure (SMILES): CC(C)c1cc(C(=O)Nc2ncco2)no1
Activity [1]: inactive

Structure (SMILES): O=C(CCCCCCC(=O)Nc1ccccc1)NO
Activity [14]: Active
Activity [15]: Active

Structure (SMILES): CC(C)c1cc(NC(=O)Nc2ccc(F)c(Cl)c2)no1
Activity [1]: inactive

t1/2 [5]: 8 min
t1/2 [2]: < 5 min
solubility kinetic [11]: 59 µM (≈ 13.6 µg/mL)
Structure (SMILES): CC(C)c1cc(C(=O)Nc2ccccc2)no1
Activity [1]: 190%

Structure (SMILES): CC(C)C[C@@H](C=O)NC(=O)[C@H](CC(C)C)NC(=O)[C@H](CC(C)C)NC(=O)OCc1ccccc1 (Cbz-Leu-Leu-Leu-aldehyde)
Activity [16]: Active
inhibition [17]: Active
inhibition [18]: Active

t1/2 [2]: < 5 min
solubility kinetic [11]: 12 µM (≈ 3.24 µg/mL)
Structure (SMILES): CC(C)c1cc(C(=O)Nc2nc3ccccc3[nH]2)no1
Activity [1]: 211%

t1/2 [5]: 5 min
Structure (SMILES): CC(C)c1cc(C(=O)N(C)c2ccc(F)c(Cl)c2)no1
Activity [1]: inactive

t1/2 [5]: 76 min
t1/2 [2]: < 5 min
Structure (SMILES): Cc1c(C(=O)Nc2ccc(F)c(Cl)c2)noc1C(C)C
Activity [1]: 182%

t1/2 [5]: < 5 min
Structure (SMILES): CC(C)c1cc(C(=O)N2CCc3ccccc32)no1
Activity [1]: 164%

t1/2 [5]: 13 min
half-life [19]: ≤ 5 min
solubility kinetic [11]: 6 µM (≈ 1.7 µg/mL)
Structure (SMILES): CC(C)c1cc(C(=O)Nc2ccc(F)c(Cl)c2)no1
Activity [14]: Active
Activity [15]: inactive
Activity [20]: Active
Activity [21]: inactive
Activity [1]: 242%

Structure (SMILES): Cc1cccc(NC(=O)c2cc(C(C)C)on2)c1
Activity [1]: 150%

Structure (SMILES): CC(C)c1cc(C(=O)Nc2cccc(Cl)c2)no1
Activity [1]: 160%

Structure (SMILES): O=C(Nc1ccc(F)c(Cl)c1)c1ccon1
Activity [1]: inactive

Structure (SMILES): CC(C)c1cc(C(=O)Nc2cccnc2)no1
Activity [1]: 94%

Structure (SMILES): CC(C)c1cc(C(=O)Nc2ccncc2)no1
Activity [1]: inactive

t1/2 [5]: 9 min
Structure (SMILES): CC(C)c1cc(C(=O)Nc2ccccc2F)no1
Activity [1]: 175%

Structure (SMILES): CCc1cc(C(=O)Nc2ccc(F)c(Cl)c2)no1
Activity [1]: 165%

Structure (SMILES): Cc1cc(C(=O)Nc2ccc(F)c(Cl)c2)no1
Activity [1]: inactive

Structure (SMILES): CC(C)c1cc(C(=O)Nc2nc3ccccc3n2C)no1
Activity [1]: 219%

t1/2 [2]: < 5 min
solubility kinetic [11]: 49 µM (≈ 12.2 µg/mL)
Structure (SMILES): CC(C)c1cc(C(=O)Nc2cccc(F)c2)no1
Activity [1]: 180%

Structure (SMILES): CC(C)c1cc(C(=O)Nc2nccs2)no1
Activity [1]: 166%

Structure (SMILES): CC(C)c1cc(C(=O)Nc2ccccc2Cl)no1
Activity [1]: 114%

Structure (SMILES): COc1ccccc1NC(=O)c1cc(C(C)C)on1
Activity [1]: 80%

Structure (SMILES): CC(C)Cc1cc(C(=O)Nc2ccc(F)c(Cl)c2)no1
Activity [1]: 180%

Structure (SMILES): CC(C)(C)c1cc(C(=O)Nc2ccc(F)c(Cl)c2)no1
Activity [1]: 140%

Structure (SMILES): Cc1ccccc1NC(=O)c1cc(C(C)C)on1
Activity [1]: 125%

Structure (SMILES): CC(C)c1cc(C(=S)Nc2ccc(F)c(Cl)c2)no1
Activity [1]: 120%

Structure (SMILES): CC(C)c1nc(NC(=O)c2ccc(F)c(Cl)c2)cs1
Activity [1]: 131%

Structure (SMILES): CC(C)c1cc(C(=O)Nc2ccc(Cl)cc2)no1
Activity [1]: 168%

Structure (SMILES): O=C(Nc1ccc(F)c(Cl)c1)c1cc(C2CCCC2)on1
Activity [1]: inactive

EC50 [22]: 8.3 µM
Structure (SMILES): COc1cc2c(c(OC)c1OC)C(c1cc(Br)ccc1F)CC(=O)N2 (stereo unspecified)
Activity [23]: 186%
Activity [14]: Active
Activity [15]: Active
Activity [20]: inactive

t1/2 [5]: 183 min
Structure (SMILES): CC(C)c1cc(NC(=O)c2ccc(F)c(Cl)c2)no1
Activity [1]: 188%

Structure (SMILES): CCN(CC)CCCC(C)Nc1ccnc2cc(Cl)ccc12 (stereo unspecified)
Activity [24]: Active
Activity [25]: Active

Structure (SMILES): CC(C)c1cc(NC(=O)c2ccc(F)c(Cl)c2)on1
Activity [1]: 137%

Structure (SMILES): CC(C)c1cc(CNc2ccc(F)c(Cl)c2)no1
Activity [1]: 137%

Structure (SMILES): O=C(Nc1ccc(F)c(Cl)c1)c1cc(C2CCCCC2)on1
Activity [1]: inactive

Structure (SMILES): O=C(Nc1ccc(F)c(Cl)c1)c1cc(-c2ccccc2)on1
Activity [1]: inactive

Structure (SMILES): O=C(Nc1ccc(F)c(Cl)c1)c1cc(Cc2ccccc2)on1
Activity [1]: 116%
